Screening results as filed in PubChem.
Calb FLC – affects C. albicans growth with fluconazole | 300,000 tested, 0.57% active | C. albicans CaCi-2 (fluconazole-resistant clinical isolate) + fluconazole, Alamar Blue growth, 48 h | AID 1979 | growth inhibition, % (no concentration beside the values);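 active = growth inhibition above about 58% in most replicates, limit read from the data, passing the limit was not always enough; inconclusive = exactly half the replicates above a set limit; inactive = most replicates below a set limit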;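 note: all wells also contain fluconazole at 8 µg/ml as a sub-toxic cotreatment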
T cruzi inh – blocks replication of Trypanosoma cruzi; T. cruzi beta-gal in NIH3T3, luminescence, 90 h; inhibition, % (no concentration beside the values); 300,000 tested, 1.4% active;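 active = mean inhibition across valid replicates above about 55%, limit read from the data; inconclusive = mean below that limit but half or more replicates reach it; inactive = mean below it, under half of replicates reach it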;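 note: signal also drops with host cell toxicity which is not excluded here; higher percent means less beta-gal luminescence so fewer parasites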
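compound dosing = single 50 nL compound addition per well in DMSO | material = NIH/3T3 host cells with β-galactosidase reporter T. cruzi | input = 5,000 host fibroblasts per well | timing = ≥90 h infection period, 3 h prior cell attachment | read-out basis = percent inhibition of parasite-derived β-gal signal | detection = GalScreen β-gal luminescence, detergent lysis, 60 min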
Lmaj promast – inhibitors of Leishmania major promastigote growth; Leishmania major promastigotes, resazurin fluorescence viability; inhibition, % at 10 µM; 200,000 tested, 9% active; AID 1063; in the data active = inhibition above about 50%;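 note: promastigotes grown with compound for 44 hours at 28 °C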
PolyA inh – yeast polyadenylation inhibition. activity score, % at 12 µM. S. cerevisiae SKY197-pL101 polyadenylation reporter, beta-gal luminescence; efflux-impaired pdr1/pdr3 knockout yeast; score 100 = 6 SD above DMSO. 300,000 tested, 0.02% active;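 active = lowest replicate activity score at least 50, where 100 means six control SD above control mean; inconclusive = lowest score under 50 but half or more replicates reach 50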;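 note: yeast exposed to compound for 9 h at 30 °C; higher score means more reporter readthrough which indicates perturbed polyadenylation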
NALP1 inh – blocks the NALP1 inflammasome reconstituted in yeast; inhibition, % at 10 µM; S. cerevisiae NALP1/ASC/caspase-1 growth, X-gal OD620, 72 h; 280,000 tested, 0.61% active; in the data active = inhibition mostly above about 24%, no sharp cut-off; inactive = mostly below about 32%
NALP3 yeast inh – blocks the NALP3 inflammasome reconstituted in yeast | Yeast reconstituted NLRP3/ASC/caspase-1, beta-gal luminescence, 24 h | 330,000 tested, 0.39% active | inhibition, % at 10 µM;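 active = inhibition of 50% or more; inactive = inhibition below 50%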
Hits are given with their value; n = inactive; u = inconclusive; x = no result given. This excerpt belongs to a sample that is enriched for hits.

SMILES | Calb FLC | T cruzi inh | Lmaj promast | PolyA inh | NALP1 inh | NALP3 yeast inh
CC(C)(C)c1nc(SCC(=O)Nc2nc3c(s2)CCCC3)c2ccccc2n1 | n | 59.2 | 79.8 | n | n | n
COc1ccc(CCC(C)N2CCC(CO)(Cc3ccccc3)CC2)cc1 (stereo unspecified) | n | n | x | n | n | n
CCC(C)c1ccccc1NC(=O)c1cc(C)no1 (stereo unspecified) | n | n | x | n | n | n
CC(C)(Oc1ccc(Cl)cc1)C(=O)N(Cc1ccccc1)c1ccccn1 | n | n | 87 | n | n | n
O=C(Nc1ccccc1Cl)c1ccccc1Oc1ccc(C(F)(F)F)cc1[N+](=O)[O-] | n | n | 79.4 | n | n | n
CC(C)CC(=O)c1c[nH]c(C(=O)N2CCN(Cc3ccccc3)CC2)c1 | n | n | n | n | n | n
COc1ccccc1NS(=O)(=O)c1cc(NC(=O)c2cccs2)ccc1N1CCCCC1 | n | 59 | n | n | n | n
CCc1ccc(C2c3[nH]c4ccccc4c3CCN2C(=O)CNC(N)=O)cc1 (stereo unspecified) | n | n | n | n | n | n
CC(c1ccccc1)N1CCC(CNC(=S)Nc2cccc(Cl)c2)C1 (stereo unspecified) | n | n | 95 | n | n | n
Cc1ccccc1-n1nc(C)c2cc(C(=O)N3CCN(S(=O)(=O)c4ccc(F)cc4)CC3)sc21 | n | n | 52 | n | n | n
O=C(CN1CCOCC1)NN=C1CCCCCCCCCCC1 | n | n | 52.0 | n | n | n
CN(C)S(=O)(=O)c1cccc(NC(=O)C2Cc3ccccc3CN2C(=O)c2ccccc2)c1 (stereo unspecified) | n | n | x | n | n | n
CCC(C)(C)NC(=S)Nc1ccc(-c2nc3ccc(C)cc3s2)cc1 | n | n | 74.7 | n | n | n
CC1=NOC(=O)/C1=C\c1ccc(-c2ccc(Br)cc2)o1 | n | n | 62 | n | n | x
Cc1ccccc1-c1cccc([C@@H]2C[C@H]3CN(Cc4cccnc4)C(=O)[C@]34CCCN24)c1 | n | n | 62.6 | n | n | n
O=C(CSc1cccc[n+]1[O-])CSc1cccc[n+]1[O-] | 73 | 67 | 99 | n | n | n
COc1ccc(CN(Cc2cccnc2)C(=S)NCCc2ccccc2)cc1OC | n | n | 100 | n | n | n
Cn1c(-c2ccc(F)cc2)cnc1NCc1cc2c(cc1[N+](=O)[O-])OCO2 | n | n | 99 | n | n | n
c1ccc2c(CN3CCSCC3)cccc2c1 | n | n | x | n | n | n
CCC(=O)NC(=S)NNC(=O)c1ccc(NC(=O)c2ccccc2)cc1 | n | n | 99 | n | n | n
C/C(=C\c1ccccc1)CN1CCC(C(=O)N2CCC(C)CC2)CC1 | n | n | 93.3 | n | n | n
O=c1c2ccccc2[nH]c(=S)n1CCCN1CCOCC1 | n | n | n | n | n | n
O=C(Nc1ccc(OC(F)F)c(Cl)c1)Nc1ccc2c(c1)OCO2 | n | n | n | n | n | n
CC(=O)c1ccc(NC(=O)c2cn(-c3ccccc3)nc2-c2ccncc2)cc1 | n | n | n | n | n | n
CC1CCCN(CCSc2ccc(Cl)cc2)C1 (stereo unspecified) | n | n | 72 | n | n | n
SMILES | Calb FLC | T cruzi inh | Lmaj promast | PolyA inh | NALP1 inh | NALP3 yeast inh
O=C(NC1CC1)C1CCN(C2CCN(C(=O)/C=C/c3cccs3)CC2)CC1 | n | n | 87 | n | n | n
CCOc1ccc(C(=O)/C=C/c2ccccc2C(F)(F)F)cc1 | n | n | n | n | n | n
O=[N+]([O-])c1ccc(N2CCN(CCO)CC2)cc1Sc1nc2ccccc2[nH]1 | n | n | n | n | n | n
CC(Nc1nc(-c2cccc(Br)c2)cs1)c1nc2cc(Cl)c(N3CCCCC3)cc2n1CCOCCO (stereo unspecified) | n | n | x | n | n | n
CC(/C=C/c1cccc([N+](=O)[O-])c1)=N\NC(=O)c1ccncc1 | n | n | 55 | n | n | n
CCS(=O)(=O)NCC(c1cccnc1)N1CCN(c2ccc(OC)cc2)CC1 (stereo unspecified) | n | 58 | n | n | n | n
CCCCC(=O)NC(=S)NNC(=O)c1ccc(OC)cc1 | n | n | 58 | n | n | n
Cc1ccc(C)c(S(=O)(=O)NCC(c2ccc3c(c2)OCO3)N2CCOCC2)c1 (stereo unspecified) | n | n | x | n | x | n
FC(F)(F)c1cccc(NC(=S)NNC(=S)Nc2cccc(C(F)(F)F)c2)c1 | n | 55 | x | n | n | n
Cc1cc(C(=O)CN2CCCCC2)c(C)n1-c1ccc(F)cc1 | n | n | n | n | n | n
CC(=O)Nc1ccc(NC(=O)c2ccc(NS(=O)(=O)c3cc(C(C)(C)C)cc(C)c3C)cc2)cc1 | n | n | 52 | n | n | n
Cc1ccc(C2N(C)C(=O)c3ccccc3N2C)cc1 (stereo unspecified) | n | n | x | n | n | n
N#Cc1ccc(-c2cccnc2)nc1SCC(N)=O | n | n | x | n | x | n
N#Cc1ccc(-c2ccc(OCC(O)CN3CCOCC3)cc2)cc1 (stereo unspecified) | n | n | 84 | n | n | n
CCOC(=O)c1cc(-c2ccc(OC)cc2)n(CCC(=O)NCCN2CCC(C)CC2)c1C | n | n | n | n | n | n
Cc1[nH][nH]c(=O)c1C(c1ccc(-c2ccc(Cl)c(Cl)c2)o1)c1c(C)[nH][nH]c1=O | n | n | 100 | n | n | n
CN(C)C(CNC(=O)C1CCN(S(=O)(=O)c2cccc(Cl)c2Cl)CC1)c1ccccc1 (stereo unspecified) | n | n | x | n | n | n
O=[N+]([O-])c1cc(S(=O)(=O)NCCCN2CCOCC2)ccc1Cl | n | n | 99 | n | x | n
COc1cc2ncnc(NCc3ccc(Cl)cc3)c2cc1OC | n | n | 62.1 | n | n | n
Brc1ccc(-c2nnc3sc(CNC4CCCC4)cn23)cc1 | n | n | 91 | n | n | n
O=[N+]([O-])c1ccccc1S(=O)(=O)N1CCSCC1 | x | x | x | x | x | n
NC(=O)c1ccc[n+](CCC[n+]2cccc(C(N)=O)c2)c1 | n | n | n | n | n | n
O=C(CN1C(=O)NC2(CCOc3ccccc32)C1=O)c1ccc[nH]1 (stereo unspecified) | n | n | x | n | x | n
O=C(CNC(=S)N(Cc1ccccc1)Cc1cccnc1)NC1CCCCC1 | n | 64 | n | n | n | n
NC(=O)c1cc(NC(=O)CCc2nc3ccccc3s2)cc(C(N)=O)c1 | n | n | x | n | n | n
NS(=O)(=O)c1cccc(NC(=O)CCS(=O)(=O)c2ccc(Cl)cc2)c1 | n | n | n | n | n | n
COc1ccc(C2C(C#N)=C(N)N(N(C)C)C3=C2C(=O)CC(C)(C)C3)cc1 (stereo unspecified) | n | n | x | n | n | n
COc1ccccc1OCCOCCOc1ccc(C)cc1[N+](=O)[O-] | n | n | 55 | n | n | n
C=CCn1c(SCC(=O)NC2CCCC2)nnc1-c1ccccn1 | n | n | x | n | n | n
